Consider 18 compounds from ChEMBL document CHEMBL1139169, “Design, synthesis, and antiviral properties of 4'-substituted ribonucleosides as inhibitors of hepatitis C virus replication: the discovery of R1479” (Bioorg Med Chem Lett, 2007).

The structures appear in SMILES notation. pIC50: −log10 of the molar value.

Series [1] has as its system Hepatitis C virus. Briefly: Antiviral activity against HCV 1b replicon in human 2209-23 cells assessed as inhibition of viral replication at 20 uM. Format: functional, Hepacivirus hominis. The following applies: genotype 1b. The method in brief: (§1)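 Huh-7 replicon cell line 2209-23. Compounds were tested at a single fixed concentration and scored as percent inhibition of replicon replication, or titrated to give the IC50, the concentration producing a 50% reduction in replicon replication.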

Series [2] is described as follows: Cytotoxicity against human 2209-23 cells at 20 uM. Format: cell-based. The settings on record: 2209-23, 20 µM.
The test system of series [3] is Hepatitis C virus. Briefly: Inhibition of HCV 1b BK NS5B570 RNA polymerase. Further details: species or system Hepatitis C virus subtype 1b. Summed up:
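NS5B570-BK polymerase activity was read as incorporation of radiolabeled nucleoside monophosphate into acid-insoluble RNA products, with HCV cIRES RNA as template.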

For series [4], the system named is Hepatitis C virus. Briefly: Antiviral activity against HCV 1b replicon in human 2209-23 cells assessed as inhibition of viral replication at 100 uM. Format: functional, Hepacivirus hominis. The settings on record: genotype 1b. (In general: A replicon is a self-replicating genome or part of one, used to study replication in cells.)
Series [5] can be described thus: Cytotoxicity against human 2209-23 cells at 100 uM. Format: cell-based. The settings on record: 2209-23, 100 µM.
Series [6] can be described thus: Cytostatic activity against human 2209-23 cells. The format is ADME, cell-based. The following applies: read-out: CT50 (the source's name). The method in brief: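 Replicon cells were tested for proliferation by measuring incorporation of tritiated thymidine into cellular DNA with a scintillation proximity assay (SPA). CT50 was taken as the cytostatic concentration.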

The nature of series [7]: Cytotoxicity against human 2209-23 cells. Format: cell-based.
The test system of series [8] is Hepatitis C virus. Briefly: Antiviral activity against HCV 1b replicon in human 2209-23 cells. The following applies: genotype 1b. The format is functional, organism-based, Hepacivirus hominis. Summed up: as §1

Consider `[N-]=[N+]=N[C@]1(CO)O[C@@H](n2ccc(=O)[nH]c2=O)[C@H](O)[C@@H]1O`, for which, in the series on Hepatitis C virus [1], the inhibition – broadly, the share of the control response that was lost under treatment – at 20 µM turned out to be 13%. The Activity in series [2] was determined as 17%. Further, the negative-log IC50 (pIC50) (as a rule, the negative decadic logarithm of the IC50, by convention in mol/L) with Hepatitis C virus [3] is 6.52.
For `CC[C@]1(CO)O[C@@H](n2ccc(N)nc2=O)[C@H](O)[C@@H]1O`, the inhibition at 100 µM with Hepatitis C virus [4] is 20%. In series [5], this compound gave an Activity of 20%.
For the compound `O=c1ccn([C@@H]2OC(CO)(CO)[C@@H](O)[C@H]2O)c(=O)[nH]1`, in the series with Hepatitis C virus [1], the inhibition at 20 µM was 1%. The compound also showed an Activity in series [2] of 0%.
With `CC#C[C@]1(CO)O[C@@H](n2ccc(=O)[nH]c2=O)[C@H](O)[C@@H]1O`, in the series with Hepatitis C virus [4], the inhibition at 100 µM was determined as 76%. This compound showed an Activity in series [5] of 19%.
For `CC#C[C@]1(CO)O[C@@H](n2ccc(N)nc2=O)[C@H](O)[C@@H]1O`, the inhibition at 20 µM in the series with Hepatitis C virus [1] turned out to be 11%. Also, the Activity in series [2] came out at 0%.
Consider `C=C[C@]1(CO)O[C@@H](n2ccc(=O)[nH]c2=O)[C@H](O)[C@@H]1O`, for which the inhibition at 100 µM in the series on Hepatitis C virus [4] was determined as 50%. In addition, the Activity in series [2] stood at 0%.
In the same order, the values of `C=C[C@]1(CO)O[C@@H](n2ccc(N)nc2=O)[C@H](O)[C@@H]1O` are 53% and 0%.
For the compound `N#C[C@]1(CO)O[C@@H](n2ccc(=O)[nH]c2=O)[C@H](O)[C@@H]1O`, the inhibition at 20 µM in the series on Hepatitis C virus [1] is 0%. For the same compound, the Activity in series [2] is 0%.
Take `N#C[C@]1(CO)O[C@@H](n2ccc(N)nc2=O)[C@H](O)[C@@H]1O`: the inhibition at 20 µM in the series on Hepatitis C virus [1] came to 99%. In addition, in series [2], the Activity was 100%.
For `C#C[C@]1(CO)O[C@@H](n2ccc(=O)[nH]c2=O)[C@H](O)[C@@H]1O`, the inhibition at 20 µM in the series on Hepatitis C virus [1] was determined as 0%. For the same compound, the Activity in series [2] came out at 0%.
In the case of `Nc1ccn([C@@H]2O[C@H](CO)[C@@H](O)[C@H]2F)c(=O)n1`, the GI50 in series [6] was 0.8 µM. Further, in series [7], the CC50 – broadly, the concentration giving 50% cytotoxicity – was more than 100 µM. In addition, in the series with Hepatitis C virus [8], the pIC50 is 6.24.
As to `CCO[C@]1(CO)O[C@@H](n2ccc(N)nc2=O)[C@H](O)[C@@H]1O`, the inhibition at 20 µM with Hepatitis C virus [1] was determined as 11%. In series [2], this compound registered an Activity of 0%.
In the same order, the values of `Nc1ccn([C@@H]2OC(CO)(CO)[C@@H](O)[C@H]2O)c(=O)n1` are 13% and 2%.
With `C=CC[C@]1(CO)O[C@@H](n2ccc(=O)[nH]c2=O)[C@H](O)[C@@H]1O`, the half-maximal cytotoxic concentration (CC50) in series [7] is 39 µM. Besides, the negative logarithm of the IC50 (pIC50) in the series with Hepatitis C virus [8] is 4.66.
In the case of `C=CC[C@]1(CO)O[C@@H](n2ccc(N)nc2=O)[C@H](O)[C@@H]1O`, the inhibition at 20 µM with Hepatitis C virus [1] was 0%. In series [2], this compound registered an Activity of 0%.
For `C[C@@]1(O)[C@H](O)[C@@H](CO)O[C@H]1n1ccc(N)nc1=O`, in series [6], the GI50 was more than 100 µM. Also, the CC50 in series [7] was more than 33 µM. This compound gave a negative-log IC50 (pIC50) in the series with Hepatitis C virus [8] of 5.91.
In the case of `C#C[C@]1(CO)O[C@@H](n2ccc(N)nc2=O)[C@H](O)[C@@H]1O`, the inhibition at 20 µM in the series with Hepatitis C virus [1] turned out to be 3%. In series [2], this compound registered an Activity of 0%. The pIC50 in the series on Hepatitis C virus [3] was 5.57.
`[N-]=[N+]=N[C@]1(CO)O[C@@H](n2ccc(N)nc2=O)[C@H](O)[C@@H]1O` [4'-AZIDOCYTIDINE]: the inhibition at 20 µM in the series with Hepatitis C virus [1] was 97%. This compound also displayed an Activity in series [2] of 13%. Also, the GI50 in series [6] was more than 100 µM. Moreover, the figures for the negative-log IC50 (pIC50) in the series with Hepatitis C virus [3] and in the series on Hepatitis C virus [8] were 6.54 and 5.89, respectively. The compound further displayed a CC50 in series [7] of more than 2000 µM.
